≈ marks a conversion by molar mass, not a printed value.
Experiments:
[1] = target: T1, Lanosterol 14-alpha demethylase (Candida albicans (strain SC5314 / ATCC MYA-2876) (Yeast), UniProt P10613); assay: Inhibition of CYP51 in Candida albicans ATCC SC5314 assessed as lanosterol content at 8 ug/ml by GS-MS analysis relative to total sterols; parameters: scale not given: the % may be the effect or the level left; conditions: at 8 µg/mL
[2] = target: T1, Lanosterol 14-alpha demethylase; assay: Inhibition of CYP51 in Candida albicans ATCC SC5314 assessed as ergosterol content at 0.125 ug/ml by GS-MS analysis relative to total sterols (reference value: 98.7%); parameters: scale not given: the % may be the effect or the level left
[3] = target: T1, Lanosterol 14-alpha demethylase; assay: Inhibition of CYP51 in Candida albicans ATCC SC5314 assessed as eburicol content at 8 ug/ml by GS-MS analysis relative to total sterols (reference value: 0.4%); parameters: scale not given: the % may be the effect or the level left; conditions: at 8 µg/mL
[4] = target: T1, Lanosterol 14-alpha demethylase; assay: Inhibition of CYP51 in Candida albicans ATCC SC5314 assessed as ergosterol content at 0.5 ug/ml by GS-MS analysis relative to total sterols (reference value: 98.7%); parameters: scale not given: the % may be the effect or the level left; conditions: at 0.5 µg/mL
[5] = target: T1, Lanosterol 14-alpha demethylase; assay: Inhibition of CYP51 in Candida albicans ATCC SC5314 assessed as obtusifoliol content at 0.5 ug/ml by GS-MS analysis relative to total sterols (reference value: 0.6%); parameters: scale not given: the % may be the effect or the level left; conditions: at 0.5 µg/mL
[6] = target: T1, Lanosterol 14-alpha demethylase; assay: Inhibition of CYP51 in Candida albicans ATCC SC5314 assessed as eburicol content at 2 ug/ml by GS-MS analysis relative to total sterols (reference value: 0.4%); parameters: scale not given: the % may be the effect or the level left; conditions: at 2 µg/mL
[7] = target: T1, Lanosterol 14-alpha demethylase; assay: Inhibition of CYP51 in Candida albicans ATCC SC5314 assessed as eburicol content at 0.5 ug/ml by GS-MS analysis relative to total sterols (reference value: 0.4%); parameters: scale not given: the % may be the effect or the level left; conditions: at 0.5 µg/mL
[8] = target: T1, Lanosterol 14-alpha demethylase; assay: Inhibition of CYP51 in Candida albicans ATCC SC5314 assessed as lanosterol content at 0.125 ug/ml by GS-MS analysis relative to total sterols; parameters: scale not given: the % may be the effect or the level left
[9] = target: T1, Lanosterol 14-alpha demethylase; assay: Inhibition of CYP51 in Candida albicans ATCC SC5314 assessed as obtusifoliol content at 0.03125 ug/ml by GS-MS analysis relative to total sterols (reference value: 0.6%); parameters: scale not given: the % may be the effect or the level left
[10] = target: T1, Lanosterol 14-alpha demethylase; assay: Inhibition of CYP51 in Candida albicans ATCC SC5314 assessed as obtusifoliol content at 2 ug/ml by GS-MS analysis relative to total sterols (reference value: 0.6%); parameters: scale not given: the % may be the effect or the level left; conditions: at 2 µg/mL
[11] = target: T1, Lanosterol 14-alpha demethylase; assay: Inhibition of CYP51 in Candida albicans ATCC SC5314 assessed as increase in eburicol content by GS-MS analysis
[12] = target: T1, Lanosterol 14-alpha demethylase; assay: Inhibition of CYP51 in Candida albicans ATCC SC5314 assessed as decrease in ergosterol content by GS-MS analysis
[13] = target: T1, Lanosterol 14-alpha demethylase; assay: Inhibition of CYP51 in Candida albicans ATCC SC5314 assessed as eburicol content at 0.03125 ug/ml by GS-MS analysis relative to total sterols (reference value: 0.4%); parameters: scale not given: the % may be the effect or the level left
Candida albicans [14] = assay: Antifungal activity against fluconazole-resistant Candida albicans strain 100 by broth microdilution method; assay type: functional
Method in brief: (§1)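 Broth serial dilution in 96-well plates per NCCLS guidelines; compounds dissolved in DMSO and serially diluted into growth medium; MIC taken as lowest concentration inhibiting visible fungal growth. Fluconazole-resistant clinical C. albicans isolates 100 and 103; fluconazole and itraconazole as positive controls.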

Aspergillus fumigatus = assay: Antifungal activity against Aspergillus fumigatus GIM 3.524 by broth microdilution method; assay type: functional
Method in brief: (§2)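 Serial twofold-style dilution in growth medium per NCCLS broth microdilution guidelines. Compounds dissolved in DMSO before dilution. Fluconazole and itraconazole served as positive controls. MIC was read as the lowest concentration that prevents visible fungal growth.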

Candida albicans [15] = assay: Antifungal activity against Candida albicans CPCC 400523 by broth microdilution method; assay type: functional; method in brief: as §2
Candida albicans [16] = assay: Antifungal activity against Candida albicans ATCC SC5314 by broth microdilution method; assay type: functional; method in brief: as §2
[17] = target: T1, Lanosterol 14-alpha demethylase; assay: Inhibition of CYP51 in Candida albicans ATCC SC5314 assessed as obtusifoliol content at 8 ug/ml by GS-MS analysis relative to total sterols (reference value: 0.6%); parameters: scale not given: the % may be the effect or the level left; conditions: at 8 µg/mL
[18] = target: T1, Lanosterol 14-alpha demethylase; assay: Inhibition of CYP51 in Candida albicans ATCC SC5314 assessed as ergosterol content at 0.03125 ug/ml by GS-MS analysis relative to total sterols (reference value: 98.7%); parameters: scale not given: the % may be the effect or the level left
[19] = target: T1, Lanosterol 14-alpha demethylase; assay: Inhibition of CYP51 in Candida albicans ATCC SC5314 assessed as lanosterol content at 2 ug/ml by GS-MS analysis relative to total sterols; parameters: scale not given: the % may be the effect or the level left; conditions: at 2 µg/mL
[20] = target: T1, Lanosterol 14-alpha demethylase; assay: Inhibition of CYP51 in Candida albicans ATCC SC5314 assessed as ergosterol content at 2 ug/ml by GS-MS analysis relative to total sterols (reference value: 98.7%); parameters: scale not given: the % may be the effect or the level left; conditions: at 2 µg/mL
[21] = target: T1, Lanosterol 14-alpha demethylase; assay: Inhibition of CYP51 in Candida albicans ATCC SC5314 assessed as 4,4-dimethyl zymosterol content at 2 ug/ml by GS-MS analysis relative to total sterols; parameters: scale not given: the % may be the effect or the level left
Method in brief: (§3)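 C. albicans SC5314 cells exposed to drug at 0.03125–8 µg/mL alongside untreated and fluconazole-treated cells; sterols extracted and analysed by GC-MS with cholesterol as internal standard; each sterol expressed as percent of total sterols.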

[22] = target: T1, Lanosterol 14-alpha demethylase; assay: Inhibition of CYP51 in Candida albicans ATCC SC5314 assessed as ergosterol content at 8 ug/ml by GS-MS analysis relative to total sterols (reference value: 98.7%); parameters: scale not given: the % may be the effect or the level left; conditions: at 8 µg/mL
Candida tropicalis = assay: Antifungal activity against Candida tropicalis cgmcc 2.3739 by broth microdilution method; assay type: functional; method in brief: as §2
[23] = target: T1, Lanosterol 14-alpha demethylase; assay: Inhibition of CYP51 in Candida albicans ATCC SC5314 assessed as increase in lanosterol content by GS-MS analysis
[24] = target: T1, Lanosterol 14-alpha demethylase; assay: Inhibition of CYP51 in Candida albicans ATCC SC5314 assessed as obtusifoliol content at 0.125 ug/ml by GS-MS analysis relative to total sterols (reference value: 0.6%); parameters: scale not given: the % may be the effect or the level left
Cryptococcus neoformans = assay: Antifungal activity against Cryptococcus neoformans cgmcc 2.3161 by broth microdilution method; assay type: functional; method in brief: as §2
[25] = target: T1, Lanosterol 14-alpha demethylase; assay: Inhibition of CYP51 in Candida albicans ATCC SC5314 assessed as 4,4-dimethyl zymosterol content at 8 ug/ml by GS-MS analysis relative to total sterols; parameters: scale not given: the % may be the effect or the level left; method in brief: as §3
Candida albicans [26] = assay: Antifungal activity against fluconazole-resistant Candida albicans strain 103 by broth microdilution method; assay type: functional; method in brief: as §1
[27] = target: T1, Lanosterol 14-alpha demethylase; assay: Inhibition of CYP51 in Candida albicans ATCC SC5314 assessed as lanosterol content at 0.5 ug/ml by GS-MS analysis relative to total sterols; parameters: scale not given: the % may be the effect or the level left; conditions: at 0.5 µg/mL
[28] = target: T1, Lanosterol 14-alpha demethylase; assay: Inhibition of CYP51 in Candida albicans ATCC SC5314 assessed as eburicol content at 0.125 ug/ml by GS-MS analysis relative to total sterols (reference value: 0.4%); parameters: scale not given: the % may be the effect or the level left
[29] = Metabolic stability in human plasma assessed as parent compound remaining at 120 mins; assay type: ADME, cell-free; conditions: read-out: Stability
[30] = Metabolic stability in human plasma assessed as parent compound remaining at 60 mins; assay type: ADME, cell-free; conditions: read-out: Stability

T1 sequence (P10613 whole entry): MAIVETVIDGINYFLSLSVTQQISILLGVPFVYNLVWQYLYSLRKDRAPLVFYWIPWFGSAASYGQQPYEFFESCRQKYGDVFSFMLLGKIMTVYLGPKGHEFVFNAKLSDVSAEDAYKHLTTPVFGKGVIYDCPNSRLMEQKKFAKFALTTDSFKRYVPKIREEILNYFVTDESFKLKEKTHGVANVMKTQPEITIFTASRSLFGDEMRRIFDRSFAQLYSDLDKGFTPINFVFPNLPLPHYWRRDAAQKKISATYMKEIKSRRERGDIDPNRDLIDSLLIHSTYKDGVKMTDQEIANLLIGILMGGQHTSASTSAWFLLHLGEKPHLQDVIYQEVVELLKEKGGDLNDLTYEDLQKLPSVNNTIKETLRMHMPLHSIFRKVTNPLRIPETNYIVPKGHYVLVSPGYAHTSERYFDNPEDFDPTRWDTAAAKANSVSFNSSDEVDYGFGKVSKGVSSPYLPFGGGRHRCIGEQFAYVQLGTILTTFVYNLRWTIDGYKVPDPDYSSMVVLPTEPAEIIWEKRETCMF

| Compound | Activity [1] | Activity [2] | Activity [3] | Activity [4] | Activity [5] | Activity [6] | Activity [7] | Activity [8] | Activity [9] | Activity [10] | inhibition (INH) [11] | inhibition (INH) [12] | Activity [13] | MIC (Candida albicans [14]) | MIC (Aspergillus fumigatus) | MIC (Candida albicans [15]) | MIC (Candida albicans [16]) | Activity [17] | Activity [18] | Activity [19] | other results |
| --- | --- | --- | --- | --- | --- | --- | --- | --- | --- | --- | --- | --- | --- | --- | --- | --- | --- | --- | --- | --- | --- |
| OC(Cn1cncn1)(Cn1cncn1)c1ccc(F)cc1F [FLUCONAZOLE] | 34.8% | 88.7% | 37.2% | 81.4% | 6.9% | 27% | 7.2% | 0.4% | 3.6% | 16.1% | Dose-dependent effect | Dose-dependent effect | 0.8% | > 64 µg/mL | 16 µg/mL (≈ 52.2 µM) | 2 µg/mL (≈ 6.53 µM) | 1 µg/mL (≈ 3.27 µM) | 13.3% | 95.6% | 23% | Activity [20]: 18.2%; Activity [21]: 15.7%; Activity [22]: 1.7%; MIC (Candida tropicalis): 0.25 µg/mL (≈ 0.816 µM); inhibition (INH) [23]: Dose-dependent effect; Activity [24]: 8.9%; MIC (Cryptococcus neoformans): 4 µg/mL (≈ 13.1 µM); Activity [25]: 13%; MIC (Candida albicans [26]): > 64 µg/mL; Activity [27]: 4.5%; Activity [28]: 2% |
| CC(C)OC(=O)[C@H](Cn1ccnc1)NC(=O)c1cc(-c2ccccc2F)on1 | 26.7% | 85.9% | 63.7% | 30.8% | 6.9% | 63.3% | 45.6% | 2.2% | 4.3% | 9.2% | Dose-dependent effect | Dose-dependent effect | 1.7% | 1 µg/mL (≈ 2.59 µM) | 4 µg/mL (≈ 10.4 µM) | 0.25 µg/mL (≈ 0.647 µM) | 0.0625 µg/mL (≈ 0.162 µM) | 8.9% | 93.9% | 22% | remaining at 2 h [29]: 91.8%; remaining at 1 h [30]: 95.3%; Activity [20]: 5.4%; Activity [22]: 0.7%; MIC (Candida tropicalis): 0.0312 µg/mL (≈ 0.0809 µM); inhibition (INH) [23]: Dose-dependent effect; Activity [24]: 6.9%; MIC (Cryptococcus neoformans): 0.5 µg/mL (≈ 1.29 µM); MIC (Candida albicans [26]): 1 µg/mL (≈ 2.59 µM); Activity [27]: 16.7%; Activity [28]: 4.9% |

Reference: ChEMBL document CHEMBL4118063, “Design, synthesis and evaluation of aromatic heterocyclic derivatives as potent antifungal agents” (Eur J Med Chem, 2017)
